Experimental data from ChEMBL document CHEMBL1240389, “In vitro and in vivo activities of the novel anticytomegalovirus compound AIC246” (Antimicrob Agents Chemother, 2010).
Calls of active or inactive are those of the source. No cut-off for these calls is given here.

Columns and labels:
[1] = Cytotoxicity against HEL299 cells infected with human cytomegalovirus after 7 days by alamar blue assay; assay type: cell-based, HEL 299
Procedure, shortened: (§1)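 Fibroblasts seeded at 1.5 × 10⁴/well, incubated overnight, then given drug in 3-fold serial dilutions from 0.33 mM (DMSO constant 0.66%). After 7 days, alamarBlue added and fluorescence read; signal as % of untreated cell controls versus log concentration; CC50 from dose-response curves. At least three experiments with duplicates.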

[2] = Cytotoxicity against human HS27 cells infected with human cytomegalovirus after 7 days by alamar blue assay; assay type: cell-based; procedure, shortened: as §1
[3] = Selectivity index, ratio of CC50 for human HS27 cells to EC50 for human cytomegalovirus infected in human HS27 cells; assay type: toxicity, cell-based; conditions: HS27 cells infected with human cytomegalovirus, read-out: Selectivity Index
Procedure, shortened: (§2)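 SI = CC₅₀/EC₅₀ in the same fibroblast type. EC₅₀: GFP-expressing HCMV AD169, 3-fold dilutions, 7 days at 37°C, GFP units by CCD camera. CC₅₀ run in parallel: 1.5 × 10⁴ cells/well overnight, 3-fold dilutions from 0.33 mM (DMSO constant 0.66%), 7 days, alamarBlue fluorescence as % of untreated cells; ≥3 runs in duplicate.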

[4] = Cytotoxicity against NHDF infected with human cytomegalovirus after 7 days by alamar blue assay; assay type: cell-based; conditions: NHDF cells infected with human cytomegalovirus; procedure, shortened: as §1
[5] = Cytotoxicity against human MRC5 cells infected with human cytomegalovirus after 7 days by alamar blue assay; assay type: cell-based; procedure, shortened: as §1
[6] = Selectivity index, ratio of CC50 for human MRC5 cells to EC50 for human cytomegalovirus infected in human MRC5 cells; assay type: toxicity, cell-based; conditions: MRC5 cells infected with human cytomegalovirus, read-out: Selectivity Index; procedure, shortened: as §2
[7] = Cytotoxicity against HLF infected with human cytomegalovirus after 7 days by alamar blue assay; conditions: HLF cells infected with human cytomegalovirus; procedure, shortened: as §1
[8] = Selectivity index, ratio of CC50 for HEL299 cells to EC50 for human cytomegalovirus infected in HEL299 cells; assay type: toxicity, cell-based, HEL 299; conditions: read-out: Selectivity Index; procedure, shortened: as §2
[9] = tested on: Human betaherpesvirus 5; experiment: Antiviral activity against 0.1 MOI human cytomegalovirus AD169 infected in NHDF after 7 days by GFP-based fluorescent reduction assay; assay type: functional, organism-based; conditions: Human betaherpesvirus 5, AD169, NHDF, 168 h
Procedure, shortened: (§3)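 NHDF cells (1.5 × 10⁴/well) infected with GFP-expressing HCMV AD169 at the stated MOI (range 0.003 to 1 tested). After adsorption the inoculum was replaced, and compound was added in 3-fold serial dilutions, each at least in duplicate. Cells were incubated 7 days at 37°C, then GFP units were read by CCD camera in PBS. EC₅₀ was taken as the % GFPU reduction versus no-drug control. At least triplicate experiments.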

[10] = tested on: Human betaherpesvirus 5; experiment: Antiviral activity against ganciclovir-resistant human cytomegalovirus isolate E17251S infected in NHDF assessed as inhibition of virus-induced cytopathic effect after 6 to 7 days by giemsa staining; assay type: functional, organism-based; conditions: Human betaherpesvirus 5, isolate E17251S
Procedure, shortened: (§4)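 Cell-associated virus (infected NHDF cells) used as inoculum, at MOI 0.001 to 0.002, mixed with uninfected NHDF (1 × 10⁴ to 3 × 10⁴ cells/well). Compound was added in 2-fold serial dilutions, final 250 to 0.00005 μM, in duplicates. Incubation was 6 to 7 days at 37°C, followed by Giemsa/formalin staining and visual CPE scoring. EC₅₀ is 50% CPE inhibition versus untreated infected control; at least two independent experiments.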

[11] = tested on: Human betaherpesvirus 5; experiment: Antiviral activity against human cytomegalovirus AD169 infected in NHDF after 7 days by GFP-based fluorescent reduction assay; assay type: functional, organism-based; conditions: Human betaherpesvirus 5, AD169, NHDF, 168 h
Procedure, shortened: (§5)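 Incubated 7 days at 37°C, medium swapped for PBS, GFP units read by CCD-camera fluorescence imager. EC50/EC90 from % GFPU reduction versus untreated infected wells by nonlinear regression; at least triplicate experiments.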

[12] = tested on: Human betaherpesvirus 5; experiment: Antiviral activity against human cytomegalovirus AD169 infected in NHDF assessed as inhibition of virus replication at 50 nM measured after 24 to 72 hrs of compound wash by fluorescence assay; assay type: functional, organism-based
[13] = tested on: Human betaherpesvirus 5; experiment: Antiviral activity against 1 MOI human cytomegalovirus AD169 infected in NHDF after 7 days by GFP-based fluorescent reduction assay; assay type: functional, organism-based; conditions: Human betaherpesvirus 5, AD169, NHDF, 168 h
Procedure, shortened: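 NHDF cells (1.5 × 10⁴/well) infected with GFP-expressing HCMV AD169 at increasing MOI (0.003 to 1); after adsorption inoculum replaced, compound added in serial 3-fold dilutions, at least duplicate. 7 days at 37°C, medium swapped for PBS, GFP units read by CCD camera. EC₅₀ = 50% GFPU reduction versus no-drug virus control by nonlinear regression; at least triplicate experiments.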

[14] = tested on: Human betaherpesvirus 5; experiment: Antiviral activity against 0.03 MOI human cytomegalovirus AD169 infected in NHDF after 7 days by GFP-based fluorescent reduction assay; assay type: functional, organism-based; conditions: Human betaherpesvirus 5, AD169, NHDF, 168 h; procedure, shortened: as §3
[15] = tested on: Human betaherpesvirus 5; experiment: Antiviral activity against ganciclovir-resistant human cytomegalovirus isolate 1947R infected in NHDF assessed as inhibition of virus-induced cytopathic effect after 6 to 7 days by giemsa staining; assay type: functional, organism-based; conditions: Human betaherpesvirus 5, isolate 1947R; procedure, shortened: as §4
[16] = tested on: Human betaherpesvirus 5; experiment: Antiviral activity against human cytomegalovirus isolate E16415S infected in NHDF assessed as inhibition of virus-induced cytopathic effect after 6 to 7 days by giemsa staining; assay type: functional, organism-based; conditions: Human betaherpesvirus 5, isolate E16415S; procedure, shortened: as §4
[17] = tested on: Human betaherpesvirus 5; experiment: Antiviral activity against human cytomegalovirus infected in HEL299 cells after 7 days by GFP-based fluorescent reduction assay; assay type: functional, organism-based; conditions: Human betaherpesvirus 5, HEL 299, 168 h
Procedure, shortened: (§6)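 Fibroblasts of the stated type (1.5 × 10⁴/well) infected with GFP-expressing recombinant AD169 (HCMV-GFP MOI 0.1 or RV-HG MOI 0.2 to 0.5). After adsorption the inoculum was replaced, with 3-fold serial compound dilutions at least in duplicate, and 7 days at 37°C. GFP units were read by CCD camera in PBS. EC₅₀ was derived from GFPU reduction versus untreated infected wells; at least triplicate runs.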

[18] = tested on: Human betaherpesvirus 5; experiment: Antiviral activity against human cytomegalovirus Davis infected in NHDF assessed as inhibition of virus-induced cytopathic effect after 6 to 7 days by giemsa staining; assay type: functional, organism-based; conditions: Human betaherpesvirus 5, Davis
Procedure, shortened: (§7)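 NHDF cells (1 × 10⁴/well) mixed with cell-free virus (MOI 0.03) or with infected-cell suspension (MOI 0.001 to 0.002). Compound was added from DMSO stocks in 2-fold serial dilutions, final 250 to 0.00005 μM, in duplicates. Plates were incubated 6 to 7 days at 37°C or until 100% CPE in virus control, then fixed and stained with Giemsa/formalin and scored microscopically. EC₅₀ is 50% CPE inhibition versus untreated infected control.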

[19] = tested on: Human betaherpesvirus 5; experiment: Antiviral activity against human cytomegalovirus isolate 472 infected in NHDF assessed as inhibition of virus-induced cytopathic effect after 6 to 7 days by giemsa staining; assay type: functional, organism-based; conditions: Human betaherpesvirus 5, isolate 472, NHDF; procedure, shortened: as §7
[20] = tested on: Human betaherpesvirus 5; experiment: Antiviral activity against human cytomegalovirus infected in NHDF after 7 days by GFP-based fluorescent reduction assay; assay type: functional, organism-based; conditions: Human betaherpesvirus 5, NHDF, 168 h; procedure, shortened: as §6
[21] = tested on: Human betaherpesvirus 5; experiment: Antiviral activity against 0.003 MOI human cytomegalovirus AD169 infected in NHDF after 7 days by GFP-based fluorescent reduction assay; assay type: functional, organism-based; conditions: Human betaherpesvirus 5, AD169, NHDF, 168 h; procedure, shortened: as §3
[22] = tested on: Human betaherpesvirus 5; experiment: Antiviral activity against human cytomegalovirus AD169 infected in NHDF assessed as inhibition of virus-induced cytopathic effect after 6 to 7 days by giemsa staining; assay type: functional, organism-based; conditions: Human betaherpesvirus 5, AD169, NHDF; procedure, shortened: as §7
[23] = tested on: Human betaherpesvirus 5; experiment: Antiviral activity against human cytomegalovirus infected in human HS27 cells after 7 days by GFP-based fluorescent reduction assay; assay type: functional, organism-based; conditions: Human betaherpesvirus 5, HS27, 168 h
Procedure, shortened: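 GFP reduction assay run in HS27 foreskin fibroblasts instead of NHDF, infected with AD169-GFP; compounds in 3-fold serial dilutions, 7 days at 37°C, GFP units read by camera-based fluorescence detector after PBS exchange. EC50 from % GFPU reduction versus drug-free infected control; at least triplicate experiments.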

[24] = tested on: Human betaherpesvirus 5; experiment: Antiviral activity against 0.3 MOI human cytomegalovirus AD169 infected in NHDF after 7 days by GFP-based fluorescent reduction assay; assay type: functional, organism-based; conditions: Human betaherpesvirus 5, AD169, NHDF, 168 h; procedure, shortened: as §3
[25] = tested on: Human betaherpesvirus 5; experiment: Antiviral activity against human cytomegalovirus infected in NHLF after 7 days by GFP-based fluorescent reduction assay; assay type: functional, organism-based; conditions: Human betaherpesvirus 5, 168 h; procedure, shortened: as §6
[26] = tested on: Human betaherpesvirus 5; experiment: Antiviral activity against 0.01 MOI human cytomegalovirus AD169 infected in NHDF after 7 days by GFP-based fluorescent reduction assay; conditions: Human betaherpesvirus 5, AD169, NHDF, 168 h
[27] = tested on: Human betaherpesvirus 5; experiment: Antiviral activity against human cytomegalovirus RV-HG infected in NHDF after 7 days by GFP-based fluorescent reduction assay; assay type: functional, organism-based; conditions: Human betaherpesvirus 5, RV-HG, 168 h; procedure, shortened: as §5
[28] = tested on: Human herpesvirus 5 strain AD169; experiment: Antiviral activity against ganciclovir-resistant human cytomegalovirus AD169 UL97 M460I infected in NHDF assessed as inhibition of virus-induced cytopathic effect after 6 to 7 days by giemsa staining; assay type: functional, organism-based; conditions: Human betaherpesvirus 5, UL97 M460I; procedure, shortened: as §7
[29] = tested on: Human betaherpesvirus 5; experiment: Antiviral activity against human cytomegalovirus AD169 infected in NHDF assessed as inhibition of virus replication at 20 uM after 96 hrs by fluorescence assay; assay type: functional, organism-based
[30] = tested on: Human betaherpesvirus 5; experiment: Antiviral activity against human cytomegalovirus AD169 infected in NHDF at 20 uM treated after 33 hrs postinfection measured after 7 days by GFP-based fluorescent reduction assay; assay type: functional, organism-based
[31] = tested on: Human betaherpesvirus 5; experiment: Antiviral activity against human cytomegalovirus AD169 infected in NHDF at 10 times EC50 treated postinfection and measured after 7 days by GFP-based fluorescent reduction assay

Structure (SMILES): Nc1nc(O)c2ncn(COC(CO)CO)c2n1 [GANCICLOVIR]
- CC50 at 168 h [1]: > 333 µM
- CC50 at 168 h [2]: > 333 µM
- selectivity ratio [3]: > 1040
- CC50 at 168 h [4]: > 333 µM
- CC50 at 168 h [5]: > 333 µM
- selectivity ratio [6]: > 202
- CC50 at 168 h [7]: > 333 µM
- selectivity ratio [8]: > 139

Structure (SMILES): Nc1nc2c(ncn2COC(CO)CO)c(=O)[nH]1 [GANCICLOVIR]
- EC50 [9]: 2.21 µM
- EC50 [10]: 14 µM
- EC50 [11]: 1.73 µM
- EC90 [11]: 10.7 µM
- Activity [12]: Active
- EC50 [13]: 5.26 µM
- EC50 [14]: 1.74 µM
- EC50 [15]: 15 µM
- EC50 [16]: 1.1 µM
- EC50 [17]: 2.39 µM
- EC50 [18]: 2.7 µM
- EC50 [19]: 5 µM
- EC50 [20]: 1.91 µM
- EC50 [21]: 0.99 µM
- EC50 [22]: 4.3 µM
- EC50 [23]: 0.32 µM
- EC50 [24]: 6.51 µM
- EC50 [25]: 2.07 µM
- EC50 [26]: 0.68 µM
- EC50 [27]: 2.33 µM
- EC90 [27]: 18.3 µM
- EC50 [28]: 12 µM
- Activity [29]: Active
- Activity [30]: Active
- Activity [31]: Active
